Measured values taken from ChEMBL document CHEMBL1136049, “Synthesis of syn- and anti-1-amino-3-[18F]fluoromethyl-cyclobutane-1-carboxylic acid (FMACBC), potential PET ligands for tumor detection” (J Med Chem, 2002).

Tests used:
Rattus norvegicus [1] = species on record: Rattus norvegicus; assay: Radioactivity distribution in heart of tumor-bearing fischer rat after injection of syn-[18F]-FMACBC after 60 min; assay type: ADME, organism-based; conditions: in vivo, 1 h
Method in brief: (§1)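 Male Fischer 344 rats carrying intracranial rat 9L gliosarcoma, made by stereotaxic injection of 4 × 10^4 cells 17–19 days before. Awake restrained rats received ~35 μCi of 18F tracer in 0.3 mL sterile water IV by tail vein and were killed at 5, 60 or 120 min, n = 3–5. Tissues were weighed, gamma-counted, decay-corrected and expressed as % injected dose per gram.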

Rattus norvegicus [2] = species on record: Rattus norvegicus; assay: Radioactivity distribution in spleen of normal fischer rat after injection of anti-[18F]FMACBC after 120 min.; assay type: ADME, organism-based; conditions: in vivo, 2 h
Method in brief: (§2)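 Normal male Fischer 344 rats (200–250 g) were anesthetised with ketamine:xylazine i.m. and given about 85 μCi tracer in 0.3 mL sterile water via a tail vein catheter. Groups of four were killed at 5, 30, 60 and 120 min. Selected tissues were weighed and gamma counted with dose standards, decay-corrected, and expressed as mean %ID/g.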

Rattus norvegicus [3] = species on record: Rattus norvegicus; assay: Radioactivity distribution in pancreas of normal fischer rat after injection of anti-[18F]FMACBC after 30 min.; assay type: ADME, organism-based; conditions: in vivo, 0.5 h; method in brief: as §2
Rattus norvegicus [4] = species on record: Rattus norvegicus; assay: Radioactivity distribution in heart of tumor-bearing fischer rat after injection of anti-[18F]FMACBC after 120 min; assay type: ADME, organism-based; conditions: in vivo, 2 h; method in brief: as §1
Rattus norvegicus [5] = species on record: Rattus norvegicus; assay: Radioactivity distribution in tumor of tumor-bearing fischer rat after injection of anti-[18F]FMACBC after 60 min; assay type: ADME, organism-based; conditions: in vivo, 1 h
Method in brief: (§3)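 Male Fischer 344 rats with intracranial 9L gliosarcoma (4 × 10^4 cells stereotaxically implanted; used 17–19 days after implantation). About 35 μCi tracer in 0.3 mL sterile water was given by tail vein to awake, restrained rats. Rats were killed at 5, 60 or 120 min. Tissues, tumor and contralateral brain were weighed and gamma counted, decay-corrected, and expressed as %ID/g; n = 3–5 per time point.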

Rattus norvegicus [6] = species on record: Rattus norvegicus; assay: Radioactivity distribution in pancreas of tumor-bearing fischer rat after injection of syn-[18F]-FMACBC after 5 min; assay type: ADME, organism-based; conditions: in vivo; method in brief: as §3
Rattus norvegicus [7] = species on record: Rattus norvegicus; assay: Radioactivity distribution in lung of tumor-bearing fischer rat after injection of anti-[18F]FMACBC after 60 min; assay type: ADME, organism-based; conditions: in vivo, 1 h; method in brief: as §3
Rattus norvegicus [8] = species on record: Rattus norvegicus; assay: Radioactivity distribution in kidney of tumor-bearing fischer rat after injection of syn-[18F]-FMACBC after 60 min; assay type: ADME, organism-based; conditions: in vivo, 1 h; method in brief: as §1
Rattus norvegicus [9] = species on record: Rattus norvegicus; assay: Radioactivity distribution in bone of tumor-bearing fischer rat after injection of syn-[18F]-FMACBC after 120 min; assay type: ADME, organism-based, Bone element; conditions: in vivo, 2 h; method in brief: as §1
Rattus norvegicus [10] = species on record: Rattus norvegicus; assay: Radioactivity distribution in liver of normal fischer rat after injection of syn-[18F]-FMACBC after 5 min.; assay type: ADME, organism-based; conditions: in vivo
Method in brief: (§4)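 Male Fischer 344 rats (200–250 g), normal, fed ad libitum, given ~85 μCi of 18F tracer in 0.3 mL sterile water IV through a tail vein catheter. Anesthesia was ketamine:xylazine IM. Groups of four were killed at 5, 30, 60 and 120 min. Tissues were weighed and gamma-counted against dose standards, decay-corrected, and expressed as mean % injected dose per gram.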

Rattus norvegicus [11] = species on record: Rattus norvegicus; assay: Radioactivity distribution in testis of normal fischer rat after injection of syn-[18F]-FMACBC after 5 min.; assay type: ADME, organism-based; conditions: in vivo; method in brief: as §2
Rattus norvegicus [12] = species on record: Rattus norvegicus; assay: Radioactivity distribution in tumor of tumor-bearing fischer rat after injection of syn-[18F]-FMACBC after 60 min; assay type: ADME, organism-based; conditions: in vivo, 1 h; method in brief: as §3
Rattus norvegicus [13] = species on record: Rattus norvegicus; assay: Radioactivity distribution in muscle of normal fischer rat after injection of anti-[18F]FMACBC after 5 min.; assay type: ADME, organism-based, Muscle tissue; conditions: in vivo; method in brief: as §2
Rattus norvegicus [14] = species on record: Rattus norvegicus; assay: Radioactivity distribution in liver of tumor-bearing fischer rat after injection of syn-[18F]-FMACBC after 5 min; assay type: ADME, organism-based; conditions: in vivo; method in brief: as §3
Rattus norvegicus [15] = species on record: Rattus norvegicus; assay: Radioactivity distribution in kidney of normal fischer rat after injection of syn-[18F]-FMACBC after 5 min.; assay type: ADME, organism-based; conditions: in vivo; method in brief: as §4
Rattus norvegicus [16] = species on record: Rattus norvegicus; assay: Radioactivity distribution in blood of tumor-bearing fischer rat after injection of syn-[18F]-FMACBC after 5 min; assay type: ADME, organism-based; conditions: in vivo; method in brief: as §1
Rattus norvegicus [17] = species on record: Rattus norvegicus; assay: Radioactivity distribution in pancreas of normal fischer rat after injection of anti-[18F]FMACBC after 120 min.; assay type: ADME, organism-based; conditions: in vivo, 2 h; method in brief: as §2
Rattus norvegicus [18] = species on record: Rattus norvegicus; assay: Radioactivity distribution in kidney of tumor-bearing fischer rat after injection of syn-[18F]-FMACBC after 120 min; assay type: ADME, organism-based; conditions: in vivo, 2 h; method in brief: as §1

N[C@]1(C(=O)O)C[C@@H](CF)C1
ID/g (Rattus norvegicus [1]): 0.44%
ID/g (Rattus norvegicus [2]): 0.47%
ID/g (Rattus norvegicus [3]): 4.13%
ID/g (Rattus norvegicus [4]): 0.52%
ID/g (Rattus norvegicus [5]): 2.5%
ID/g (Rattus norvegicus [6]): 3.19%
ID/g (Rattus norvegicus [7]): 0.38%
ID/g (Rattus norvegicus [8]): 0.42%
ID/g (Rattus norvegicus [9]): 0.13%
ID/g (Rattus norvegicus [10]): 0.66%
ID/g (Rattus norvegicus [11]): 0.32%
ID/g (Rattus norvegicus [12]): 1.59%
ID/g (Rattus norvegicus [13]): 0.46%
ID/g (Rattus norvegicus [14]): 0.64%
ID/g (Rattus norvegicus [15]): 0.57%
ID/g (Rattus norvegicus [16]): 0.44%
ID/g (Rattus norvegicus [17]): 4.09%
ID/g (Rattus norvegicus [18]): 0.34%
